Data as given in ChEMBL document CHEMBL1138564, “Microwave-induced synthesis and anti-microbial activities of 7,10,11,12-tetrahydrobenzo[c]acridin-8(9H)-one derivatives” (2009).
Values after ≈ are worked out from the molar mass of the structure shown. Active and inactive are the calls of the source. No cut-off for these calls is given here.

How the values were obtained:
[1] = system: Bacillus subtilis; assay: Antimicrobial activity against Bacillus subtilis NCIM 2063 at 1000 ug/disk after 24 hrs by disk diffusion method; type: functional; conditions: NCIM 2063, 24 h, read-out: DIZ
Method in brief: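 Disc diffusion on Mueller–Hinton agar. 100 µl of bacterial suspension at 10⁸ CFU/ml is spread on the plate. Discs carry test compounds at two loadings, dissolved in DMSO; DMSO alone serves as negative control. Ofloxacin disc is the positive reference. Plates are incubated at 37 °C for 24 h, and the inhibition zone diameter is measured.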

[2] = system: Salmonella typhimurium; assay: Antimicrobial activity against Salmonella Typhimurium NCIM 2501 at 500 ug/disk after 24 hrs by disk diffusion method; type: functional, Salmonella enterica subsp. enterica serovar Typhimurium; conditions: for zone of inhibition at 500 µg/disc: Salmonella enterica, NCIM 2501, 24 h, read-out: DIZ
Method in brief: (§1)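 Disc diffusion. 100 µl of bacterial suspension at 10⁸ CFU/ml was spread on Mueller–Hinton agar. Discs loaded with test compound dissolved in DMSO were placed on the lawn, with a DMSO-only disc as negative control. Plates were incubated at 37 °C for 24 h, and the inhibition zone diameter was measured.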

[3] = system: Staphylococcus; assay: Antimicrobial activity against Staphylococcus albus NCIM 2178 at 500 ug/disk after 24 hrs by disk diffusion method; type: functional; conditions: for zone of inhibition at 500 µg/disc: NCIM 2178, 24 h, read-out: DIZ; method in brief: as §1
[4] = system: Aspergillus fumigatus; assay: Antimicrobial activity against Aspergillus fumigatus NCIM 902 at 500 ug/disk after 72 hrs by disk diffusion method; type: functional
Method in brief: (§2)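 Disc diffusion on Sabouraud's dextrose agar. 100 µl of fungal suspension at 10⁶ CFU/ml is spread on the plate. Discs carry test compounds at two loadings in DMSO; DMSO alone is the negative control. Clotrimazole disc is the positive reference. Plates are incubated at 27 °C for 72 h, and the zone of inhibition diameter is measured.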

[5] = system: Aspergillus parasiticus; assay: Antimicrobial activity against Aspergillus parasiticus NCIM 904 at 1000 ug/disk after 72 hrs by disk diffusion method; type: functional; conditions: NCIM 904, 72 h, read-out: DIZ; method in brief: as §2
[6] = system: Lipomyces lipofer; assay: Antimicrobial activity against Lipomyces lipofer NCIM 3252 at 1000 ug/disk after 72 hrs by disk diffusion method; type: functional; conditions: for zone of inhibition at 1000 µg/disc: NCIM 3252, 72 h, read-out: DIZ; method in brief: as §2
[7] = system: Rhodotorula mucilaginosa; assay: Antimicrobial activity against Rhodotorula rubra NCIM 3174 after 72 hrs by serial dilution method; type: functional; conditions: NCIM 3174, 72 h
Method in brief: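 MIC by broth dilution in Sabouraud's dextrose broth, run only on fungi found sensitive in the disc assay. Twofold serial dilutions were made in 1 ml broth per tube, covering 3.9 to 1000. Inoculated tubes were incubated at 27 °C for 72 h.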

[8] = system: Aspergillus fumigatus; assay: Antimicrobial activity against Aspergillus fumigatus NCIM 902 after 72 hrs by serial dilution method; type: functional; conditions: NCIM 902, 72 h
Method in brief: (§3)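 MIC by broth dilution in Sabouraud's dextrose broth, only for fungi sensitive in disc diffusion. Two-fold serial dilutions of compounds are made in 1 ml broth per tube, range 3.9 to 1000. Inoculated tubes are incubated at 27 °C for 72 h.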

[9] = system: Lipomyces lipofer; assay: Antimicrobial activity against Lipomyces lipofer NCIM 3252 after 72 hrs by serial dilution method; type: functional; conditions: NCIM 3252, 72 h; method in brief: as §3
[10] = system: Klebsiella aerogenes; assay: Antimicrobial activity against Klebsiella aerogenes NCIM 2239 after 24 hrs by serial dilution method; type: functional; conditions: NCIM 2239, 24 h
Method in brief: (§4)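 Broth dilution MIC in nutrient broth, run only for organisms found sensitive in disc diffusion. Compounds are two-fold serially diluted in 1 ml sterile broth per tube, spanning 3.9 to 1000. Inoculated tubes are incubated at 37 °C for 24 h.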

[11] = system: Salmonella typhimurium; assay: Antimicrobial activity against Salmonella Typhimurium NCIM 2501 after 24 hrs by serial dilution method; type: functional, Salmonella enterica subsp. enterica serovar Typhimurium; conditions: Salmonella enterica, NCIM 2501, 24 h
[12] = system: Bacillus subtilis; assay: Antimicrobial activity against Bacillus subtilis NCIM 2063 after 24 hrs by serial dilution method; type: functional; conditions: NCIM 2063, 24 h; method in brief: as §4
[13] = system: Bacillus cereus; assay: Antimicrobial activity against Bacillus cereus NCIM 2155 after 24 hrs by serial dilution method; type: functional; conditions: NCIM 2155, 24 h; method in brief: as §4
[14] = system: Aliivibrio fischeri; assay: Antimicrobial activity against Vibrio fischeri NCIM 2154 after 24 hrs by serial dilution method; type: functional; conditions: NCIM 2154, 24 h
[15] = system: Aspergillus niger; assay: Antimicrobial activity against Aspergillus niger NCIM 1196 at 500 ug/disk after 72 hrs by disk diffusion method
[16] = system: Aspergillus niger; assay: Antimicrobial activity against Aspergillus niger NCIM 1196 at 1000 ug/disk after 72 hrs by disk diffusion method
[17] = system: Aspergillus niger; assay: Antimicrobial activity against Aspergillus niger NCIM 902 at 500 ug/disk after 72 hrs by disk diffusion method; type: functional; conditions: NCIM 1196, 72 h, in the assay text read “NCIM 1196” for “NCIM 902”, read-out: DIZ; method in brief: as §2
[18] = system: Aspergillus niger; assay: Antimicrobial activity against Aspergillus niger NCIM 902 at 1000 ug/disk after 72 hrs by disk diffusion method; type: functional; conditions: NCIM 1196, 72 h, in the assay text read “NCIM 1196” for “NCIM 902”, read-out: DIZ; method in brief: as §2
[19] = system: Staphylococcus; assay: Antimicrobial activity against Staphylococcus albus NCIM 2178 after 24 hrs by serial dilution method; type: functional; conditions: NCIM 2178, 24 h
[20] = system: Proteus vulgaris; assay: Antimicrobial activity against Proteus vulgaris NCIM 2027 after 24 hrs by serial dilution method; type: functional; conditions: NCIM 2027, 24 h; method in brief: as §4
[21] = system: Aspergillus niger; assay: Antimicrobial activity against Aspergillus niger NCIM 902 after 72 hrs by serial dilution method; type: functional; conditions: NCIM 1196, 72 h, in the assay text read “NCIM 1196” for “NCIM 902”; method in brief: as §3
[22] = system: Penicillium chrysogenum; assay: Antimicrobial activity against Penicillium chrysogenum NCIM 707 after 72 hrs by serial dilution method; type: functional; conditions: NCIM 707, 72 h; method in brief: as §3
[23] = system: Pseudomonas aeruginosa; assay: Antimicrobial activity against Pseudomonas aeruginosa NCIM 2200 after 24 hrs by serial dilution method; type: functional; conditions: NCIM 2200, 24 h; method in brief: as §4
[24] = system: Rhodococcus corynebacterioides; assay: Antimicrobial activity against Corynebacterium rubrum NCIM 2252 after 24 hrs by serial dilution method; type: functional; conditions: Rhodococcoides corynebacterioides, NCIM 2252, 24 h; method in brief: as §4

Compound | zone of inhibition at 1000 µg/disc [1] [mm] | zone of inhibition at 500 µg/disc [2] [mm] | diameter of the inhibition zone (DIZ) [3] | diameter of the inhibition zone (DIZ) [4] | zone of inhibition at 1000 µg/disc [5] [mm] | zone of inhibition at 1000 µg/disc [6] [mm] | MIC [7] [µg/mL] | MIC [8] [µg/mL] | MIC [9] [µg/mL] | MIC [10] [µg/mL] | MIC [11] [µg/mL] | MIC [12] [µg/mL] | MIC [13] [µg/mL] | MIC [14] [µg/mL] | diameter of the inhibition zone (DIZ) [15] | diameter of the inhibition zone (DIZ) [16] | diameter of the inhibition zone (DIZ) [6] | zone of inhibition at 500 µg/disc [3] [mm] | MIC [19] [µg/mL] | MIC [20] [µg/mL] | other results
CC1(C)CC(=O)C2=C(C1)Nc1c(ccc3ccccc13)C2c1ccccc1Cl (centres undefined) | 8 | 10 | inactive | inactive | 10 | 10 | 15.6 (≈ 40.2 µM) | 125 (≈ 322 µM) | 125 (≈ 322 µM) | 125 (≈ 322 µM) | 31.2 (≈ 80.4 µM) | 62.5 (≈ 161 µM) | 31.2 (≈ 80.4 µM) | 62.5 (≈ 161 µM) | inactive | inactive |  |  |  |  | 
CC1(C)CC(=O)C2=C(C1)Nc1c(ccc3ccccc13)C2c1ccccc1O (centres undefined) | 9 | 10 | inactive | inactive | 16 |  | 7.8 (≈ 21.1 µM) |  |  | 62.5 (≈ 169 µM) | 31.2 (≈ 84.4 µM) | 62.5 (≈ 169 µM) | 62.5 (≈ 169 µM) | 125 (≈ 338 µM) | inactive | inactive | inactive |  |  |  | 
O=C1CCCC2=C1C(c1ccc(O)cc1)c1ccc3ccccc3c1N2 (centres undefined) | 11 | 7 |  | inactive | 13 | 11 | 7.8 (≈ 22.8 µM) |  | 62.5 (≈ 183 µM) | 62.5 (≈ 183 µM) | 125 (≈ 366 µM) | 31.2 (≈ 91.4 µM) |  | 125 (≈ 366 µM) |  |  |  | 8 | 62.5 (≈ 183 µM) | 125 (≈ 366 µM) | zone of inhibition at 500 µg/disc [17]: 9 mm; zone of inhibition at 1000 µg/disc [18]: 9 mm; MIC [21]: 62.5 µg/mL (≈ 183 µM); MIC [22]: 125 µg/mL (≈ 366 µM); MIC [23]: 125 µg/mL (≈ 366 µM); MIC [24]: 125 µg/mL (≈ 366 µM)
CC1(C)CC(=O)C2=C(C1)Nc1c(ccc3ccccc13)C2c1ccc(Cl)cc1 (centres undefined) | 10 | 9 |  | inactive | 17 |  | 15.6 (≈ 40.2 µM) | 125 (≈ 322 µM) |  | 62.5 (≈ 161 µM) | 31.2 (≈ 80.4 µM) | 31.2 (≈ 80.4 µM) | 15.6 (≈ 40.2 µM) | 62.5 (≈ 161 µM) | inactive | inactive | inactive | 7 | 125 (≈ 322 µM) | 62.5 (≈ 161 µM) | MIC [23]: 62.5 µg/mL (≈ 161 µM); MIC [24]: 62.5 µg/mL (≈ 161 µM)
O=C1CCCC2=C1C(c1ccccc1O)c1ccc3ccccc3c1N2 (centres undefined) | 10 |  | inactive | inactive | 10 |  | 15.6 (≈ 45.7 µM) | 62.5 (≈ 183 µM) |  |  |  | 62.5 (≈ 183 µM) | 125 (≈ 366 µM) |  | inactive |  | inactive |  |  |  | diameter of the inhibition zone (DIZ) ([2]; Salmonella enterica subsp. enterica serovar Typhimurium): inactive; zone of inhibition at 1000 µg/disc [18]: 9 mm; MIC [21]: 125 µg/mL (≈ 366 µM); MIC [22]: 125 µg/mL (≈ 366 µM)
CC1(C)CC(=O)C2=C(C1)Nc1c(ccc3ccccc13)C2c1cccc([N+](=O)[O-])c1 (centres undefined) | 11 | 10 |  |  | 16 | 11 | 7.8 (≈ 19.6 µM) | 62.5 (≈ 157 µM) | 62.5 (≈ 157 µM) | 31.2 (≈ 78.3 µM) | 15.6 (≈ 39.2 µM) | 31.2 (≈ 78.3 µM) | 15.6 (≈ 39.2 µM) | 62.5 (≈ 157 µM) | inactive | inactive |  | 7 | 125 (≈ 314 µM) | 125 (≈ 314 µM) | zone of inhibition at 500 µg/disc ([4]; NCIM 902, 72 h, read-out: DIZ): 8 mm; MIC [22]: 62.5 µg/mL (≈ 157 µM); MIC [23]: 125 µg/mL (≈ 314 µM); MIC [24]: 125 µg/mL (≈ 314 µM)
